This is an account of results in ChEMBL document CHEMBL4813946, “Discovery of novel 4-azaaryl-N-phenylpyrimidin-2-amine derivatives as potent and selective FLT3 inhibitors for acute myeloid leukaemia with FLT3 mutations” (Eur J Med Chem, 2021).

Experiment [1] deals with Cyclin-dependent kinase 1/cyclin B1 (Homo sapiens, UniProt P06493). Nature of the experiment: Inhibition of CDK1/cyclin B (unknown origin) using histone 1 protein substrate incubated for 120 mins measured after 40 mins incubation under dark by ADP-glo based luminescence assay. Type of experiment: protein-complex assay. The essentials:
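In-house ADP-Glo assay with 2 mM DMSO stocks. Kinases were CDK1/cyclin B at 1 nM, CDK2/cyclin E1 at 10 nM and CDK7/cyclin H/MAT1 at 40 nM. Substrate was histone 1 for CDK1 and CDK2, and a RNA pol II CTD peptide for CDK7. Compound at 8–10 concentrations, 1:3 serial, final DMSO 0.5%. Reactions ran 60–120 min at room temperature, then ADP-Glo reagent 40 min in the dark, then detection reagent 40 min, read by luminescence. Ki was derived from IC50 by Cheng-Prusoff.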

Experiment [2] has as its system U-937. Nature of the experiment: Induction of apoptosis in human U937 cells assessed as late apoptotic cells at 5 x GI50 concentration incubated for 48 hrs by annexin V-FITC staining based flow cytometry (Rvb =9.82 %). It counts as functional. Background: Flow cytometry measures light scatter and fluorescence of single cells or particles in a stream.
The test system of experiment [3] is U-937. Put plainly: Induction of apoptosis in human U937 cells assessed as necrotic cells at 10 x GI50 concentration incubated for 48 hrs by annexin V-FITC staining based flow cytometry (reference value: 1.16 %). Type of experiment: functional.
Experiment [4] has as its system U-937. Put plainly: Induction of apoptosis in human U937 cells assessed as necrotic cells at 20 x GI50 concentration incubated for 24 hrs by annexin V-FITC and propidium iodide staining based flow cytometry (reference value: 10.30 %). Type of experiment: functional.
For experiment [5], the system named is MV4-11. Put plainly: Induction of apoptosis in human MV4-11 cells assessed as necrotic cells at 20 x GI50 concentration incubated for 24 hrs by annexin V-FITC and propidium iodide staining based flow cytometry (reference value: 0.75 %). Type of experiment: functional.
In experiment [6] the test system is U-937. Nature of the experiment: Induction of apoptosis in human U937 cells assessed as early apoptotic cells at 20 x GI50 concentration incubated for 24 hrs by annexin V-FITC and propidium iodide staining based flow cytometry (reference value: 1.81 %). Type of experiment: functional.
Experiment [7] concerns MV4-11. Put plainly: Induction of apoptosis in human MV4-11 cells assessed as early apoptotic cells at 5 x GI50 concentration incubated for 24 hrs by annexin V-FITC and propidium iodide staining based flow cytometry (reference value: 2.12 %). It counts as functional.
The target in experiment [8] is Receptor-type tyrosine-protein kinase FLT3 (Homo sapiens, UniProt P36888, D835Y). Nature of the experiment: Inhibition of FLT3 D835Y mutant (unknown origin) incubated for 120 mins by ADP-glo based luminescence assay. In general terms: In ADP-Glo the light output rises with the ADP produced.
For experiment [9], the system named is MV4-11. Nature of the experiment: Induction of apoptosis in human MV4-11 cells assessed as viable cells at 20 x GI50 concentration incubated for 24 hrs by annexin V-FITC and propidium iodide staining based flow cytometry (reference value: 84.68 %). Type of experiment: functional.
For experiment [10], the system named is MV4-11. Put plainly: Induction of apoptosis in human MV4-11 cells assessed as necrotic cells at 10 x GI50 concentration incubated for 48 hrs by annexin V-FITC and propidium iodide staining based flow cytometry (reference value: 0.45 %). It counts as functional.
Experiment [11] relates to U-937. Nature of the experiment: Induction of apoptosis in human U937 cells assessed as late apoptotic cells at 20 x GI50 concentration incubated for 24 hrs by annexin V-FITC and propidium iodide staining based flow cytometry (reference value: […] %). Type of experiment: functional.
For experiment [12], the system named is U-937. Put plainly: Induction of apoptosis in human U937 cells assessed as viable cells at 1 x GI50 concentration incubated for 48 hrs by annexin V-FITC staining based flow cytometry (reference value: 86.25 %). It counts as functional.
Experiment [13] concerns the target Receptor-type tyrosine-protein kinase FLT3 (Homo sapiens) (UniProt P36888). Nature of the experiment: Inhibition of FLT3-mediated signalling pathway in human MV4-11 cells assessed as inhibition of ERK phosphorylation upto 20 x GI50 concentration incubated for 6 hrs by western blot analysis. It counts as cell-based. The essentials:
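Cells lysed in phosphate lysis buffer with protease inhibitors and protein quantified. Western blots probed phospho and total STAT5, AKT, ERK, S6RP and eIF4E, plus full-length and cleaved PARP and caspase-3, with β-actin as loading control. At least two independent experiments.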
On the technique in general: In western blotting, separated proteins are transferred to a membrane and probed.

The test system of experiment [14] is U-937. Nature of the experiment: Induction of apoptosis in human U937 cells assessed as early apoptotic cells at 1 x GI50 concentration incubated for 48 hrs by annexin V-FITC staining based flow cytometry (Rvb =2.78 %). It counts as functional.
Experiment [15] in a line: Inhibition of FLT3 ITD-W51 mutant (unknown origin) incubated for 120 mins by ADP-glo based luminescence assay. Further details: species or system Homo sapiens.
Experiment [16] deals with T1, Receptor-type tyrosine-protein kinase FLT3 (Homo sapiens, UniProt P36888).
T1 sequence (P36888 whole entry): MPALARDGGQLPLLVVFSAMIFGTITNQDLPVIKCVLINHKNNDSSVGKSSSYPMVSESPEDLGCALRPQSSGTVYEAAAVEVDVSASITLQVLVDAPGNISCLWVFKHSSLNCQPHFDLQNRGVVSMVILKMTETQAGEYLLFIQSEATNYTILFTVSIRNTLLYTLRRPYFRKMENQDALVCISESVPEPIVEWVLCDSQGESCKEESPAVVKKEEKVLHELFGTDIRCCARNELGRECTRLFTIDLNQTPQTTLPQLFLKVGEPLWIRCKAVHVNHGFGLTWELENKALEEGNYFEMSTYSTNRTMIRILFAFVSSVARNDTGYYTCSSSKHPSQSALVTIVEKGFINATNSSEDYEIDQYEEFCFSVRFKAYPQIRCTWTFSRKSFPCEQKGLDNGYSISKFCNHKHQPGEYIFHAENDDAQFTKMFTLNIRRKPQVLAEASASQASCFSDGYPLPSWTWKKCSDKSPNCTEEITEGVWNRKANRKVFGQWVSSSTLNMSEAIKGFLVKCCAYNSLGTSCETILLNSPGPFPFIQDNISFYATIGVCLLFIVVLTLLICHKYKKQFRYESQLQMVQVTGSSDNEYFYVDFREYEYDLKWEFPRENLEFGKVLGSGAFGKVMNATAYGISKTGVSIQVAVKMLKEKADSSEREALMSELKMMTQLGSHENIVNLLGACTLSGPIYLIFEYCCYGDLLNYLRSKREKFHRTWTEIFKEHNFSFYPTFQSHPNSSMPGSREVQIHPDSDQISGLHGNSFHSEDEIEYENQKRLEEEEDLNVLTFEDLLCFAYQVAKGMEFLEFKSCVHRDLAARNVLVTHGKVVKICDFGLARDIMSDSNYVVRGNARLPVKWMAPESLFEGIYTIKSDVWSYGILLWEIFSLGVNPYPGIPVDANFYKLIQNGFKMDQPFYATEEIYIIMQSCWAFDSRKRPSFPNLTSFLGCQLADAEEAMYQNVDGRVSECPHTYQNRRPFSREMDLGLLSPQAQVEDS
Put plainly: Inhibition of wild type FLT3 (unknown origin) using Glu/Tyr peptide substrate incubated for 120 mins measured after 40 mins incubation under dark by ADP-glo based luminescence assay. The essentials: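 In-house ADP-Glo assay with poly(Glu,Tyr) 4:1 substrate in 40 mM Tris pH 7.5, 20 mM MgCl2, 50 µM DTT, 0.1 mg/mL BSA. Kinase at 20 nM. ADP-Glo reagent 40 min in the dark, detection reagent 30–40 min, then luminescence. Ki was derived from IC50 by Cheng-Prusoff.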

Experiment [17] has as its system U-937. Put plainly: Induction of apoptosis in human U937 cells assessed as viable cells at 20 x GI50 concentration incubated for 48 hrs by annexin V-FITC staining based flow cytometry (reference value: 86.25%). Type of experiment: functional.

SMILES strings stand for the structures. Activity calls are given as the source filed them. The calls are words filed in the database; no cut-off is given here.

The term Ki denotes a measure of affinity in units of concentration, obtained from inhibition or displacement. Read a high Ki as lower affinity.

Chain of Cyclin-dependent kinase 1/cyclin B1 (P06493 whole entry): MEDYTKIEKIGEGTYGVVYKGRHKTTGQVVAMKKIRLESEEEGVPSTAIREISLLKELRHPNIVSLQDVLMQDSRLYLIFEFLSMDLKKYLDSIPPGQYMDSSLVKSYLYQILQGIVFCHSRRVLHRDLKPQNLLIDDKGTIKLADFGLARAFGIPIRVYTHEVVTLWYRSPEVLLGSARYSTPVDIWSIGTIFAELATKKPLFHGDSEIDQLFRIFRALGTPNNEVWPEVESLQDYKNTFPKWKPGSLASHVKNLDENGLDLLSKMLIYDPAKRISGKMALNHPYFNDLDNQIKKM
Chain of Cyclin-dependent kinase 1/cyclin B1 (P14635 whole entry, further chain): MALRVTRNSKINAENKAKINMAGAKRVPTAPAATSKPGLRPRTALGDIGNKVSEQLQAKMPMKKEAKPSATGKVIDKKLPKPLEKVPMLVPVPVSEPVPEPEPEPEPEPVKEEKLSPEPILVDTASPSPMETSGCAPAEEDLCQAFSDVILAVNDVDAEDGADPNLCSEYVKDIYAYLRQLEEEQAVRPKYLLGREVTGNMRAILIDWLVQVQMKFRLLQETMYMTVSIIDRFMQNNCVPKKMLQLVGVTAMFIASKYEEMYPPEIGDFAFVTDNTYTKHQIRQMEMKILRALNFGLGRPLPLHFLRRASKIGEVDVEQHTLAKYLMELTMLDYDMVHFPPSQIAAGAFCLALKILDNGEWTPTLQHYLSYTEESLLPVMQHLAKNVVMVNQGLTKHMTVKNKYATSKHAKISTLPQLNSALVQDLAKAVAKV

As to `CC(=O)N1CCN(c2ccc(Nc3nccc(-c4cn(C)c5ncccc45)n3)cc2)CC1`, the Ki in experiment [1] is above 5000 nM; in experiment [8], 47 nM; in [15] it was 84 nM; in experiment [16], 9 nM. Also, the Activity in the experiment on U-937 [2] came out at 8.16%; with U-937 [3], 1.57%; with U-937 [4] it was 10.43%; with MV4-11 [5] it was 20.95%; with U-937 [6] it was 2.63%; in the experiment with MV4-11 [7], 1.91%. Also, the Activity is reported as 73.52% in the experiment with MV4-11 [9]; 1.48% in the experiment with MV4-11 [10]; 1.64% in the experiment on U-937 [11]; 87.16% in the experiment on U-937 [12]; 2.21% in the experiment on U-937 [14]; 80.33% with U-937 [17]. In experiment [13], the inhibition entry was “Active”.
